The values that follow come from ChEMBL document CHEMBL5523688, “Selective targeting of human TET1 by cyclic peptide inhibitors: Insights from biochemical profiling” (Bioorg Med Chem, 2024).

For test [1], the target named is T1, Methylcytosine dioxygenase TET1 (Homo sapiens, UniProt Q8NFU7). Put plainly: Inhibition of FLAG-tagged human TET1 catalytic domain (E1418 to V2136 residues) expressed in doxycycline induced human U2OS cells assessed as reduction in 5-hydroxymethylcytosine level at 50 to 100 uM incubated for 24 hrs by immunofluorescence assay. Format: cell-based. The conditions noted are these: dose 50-100 µM. In short, it runs like this: (§1)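 U2OS cells stably carrying dox-inducible FLAG-tagged TET1 catalytic domain (E1418–V2136), 5,000/well, seeded 4 h at 37 °C in DMEM with Tet-approved 10% FBS, pen/strep and L-glutamine. Doxycycline 1 µg/mL induction plus compound dosing (1% DMSO final) for 24 h. After fixation, cells were co-stained with anti-5hmC and anti-FLAG antibodies plus DAPI, then imaged. Read-out was mean 5hmC fluorescence in FLAG-positive cells.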
T1 sequence (Q8NFU7 whole entry, the tested form may be a part): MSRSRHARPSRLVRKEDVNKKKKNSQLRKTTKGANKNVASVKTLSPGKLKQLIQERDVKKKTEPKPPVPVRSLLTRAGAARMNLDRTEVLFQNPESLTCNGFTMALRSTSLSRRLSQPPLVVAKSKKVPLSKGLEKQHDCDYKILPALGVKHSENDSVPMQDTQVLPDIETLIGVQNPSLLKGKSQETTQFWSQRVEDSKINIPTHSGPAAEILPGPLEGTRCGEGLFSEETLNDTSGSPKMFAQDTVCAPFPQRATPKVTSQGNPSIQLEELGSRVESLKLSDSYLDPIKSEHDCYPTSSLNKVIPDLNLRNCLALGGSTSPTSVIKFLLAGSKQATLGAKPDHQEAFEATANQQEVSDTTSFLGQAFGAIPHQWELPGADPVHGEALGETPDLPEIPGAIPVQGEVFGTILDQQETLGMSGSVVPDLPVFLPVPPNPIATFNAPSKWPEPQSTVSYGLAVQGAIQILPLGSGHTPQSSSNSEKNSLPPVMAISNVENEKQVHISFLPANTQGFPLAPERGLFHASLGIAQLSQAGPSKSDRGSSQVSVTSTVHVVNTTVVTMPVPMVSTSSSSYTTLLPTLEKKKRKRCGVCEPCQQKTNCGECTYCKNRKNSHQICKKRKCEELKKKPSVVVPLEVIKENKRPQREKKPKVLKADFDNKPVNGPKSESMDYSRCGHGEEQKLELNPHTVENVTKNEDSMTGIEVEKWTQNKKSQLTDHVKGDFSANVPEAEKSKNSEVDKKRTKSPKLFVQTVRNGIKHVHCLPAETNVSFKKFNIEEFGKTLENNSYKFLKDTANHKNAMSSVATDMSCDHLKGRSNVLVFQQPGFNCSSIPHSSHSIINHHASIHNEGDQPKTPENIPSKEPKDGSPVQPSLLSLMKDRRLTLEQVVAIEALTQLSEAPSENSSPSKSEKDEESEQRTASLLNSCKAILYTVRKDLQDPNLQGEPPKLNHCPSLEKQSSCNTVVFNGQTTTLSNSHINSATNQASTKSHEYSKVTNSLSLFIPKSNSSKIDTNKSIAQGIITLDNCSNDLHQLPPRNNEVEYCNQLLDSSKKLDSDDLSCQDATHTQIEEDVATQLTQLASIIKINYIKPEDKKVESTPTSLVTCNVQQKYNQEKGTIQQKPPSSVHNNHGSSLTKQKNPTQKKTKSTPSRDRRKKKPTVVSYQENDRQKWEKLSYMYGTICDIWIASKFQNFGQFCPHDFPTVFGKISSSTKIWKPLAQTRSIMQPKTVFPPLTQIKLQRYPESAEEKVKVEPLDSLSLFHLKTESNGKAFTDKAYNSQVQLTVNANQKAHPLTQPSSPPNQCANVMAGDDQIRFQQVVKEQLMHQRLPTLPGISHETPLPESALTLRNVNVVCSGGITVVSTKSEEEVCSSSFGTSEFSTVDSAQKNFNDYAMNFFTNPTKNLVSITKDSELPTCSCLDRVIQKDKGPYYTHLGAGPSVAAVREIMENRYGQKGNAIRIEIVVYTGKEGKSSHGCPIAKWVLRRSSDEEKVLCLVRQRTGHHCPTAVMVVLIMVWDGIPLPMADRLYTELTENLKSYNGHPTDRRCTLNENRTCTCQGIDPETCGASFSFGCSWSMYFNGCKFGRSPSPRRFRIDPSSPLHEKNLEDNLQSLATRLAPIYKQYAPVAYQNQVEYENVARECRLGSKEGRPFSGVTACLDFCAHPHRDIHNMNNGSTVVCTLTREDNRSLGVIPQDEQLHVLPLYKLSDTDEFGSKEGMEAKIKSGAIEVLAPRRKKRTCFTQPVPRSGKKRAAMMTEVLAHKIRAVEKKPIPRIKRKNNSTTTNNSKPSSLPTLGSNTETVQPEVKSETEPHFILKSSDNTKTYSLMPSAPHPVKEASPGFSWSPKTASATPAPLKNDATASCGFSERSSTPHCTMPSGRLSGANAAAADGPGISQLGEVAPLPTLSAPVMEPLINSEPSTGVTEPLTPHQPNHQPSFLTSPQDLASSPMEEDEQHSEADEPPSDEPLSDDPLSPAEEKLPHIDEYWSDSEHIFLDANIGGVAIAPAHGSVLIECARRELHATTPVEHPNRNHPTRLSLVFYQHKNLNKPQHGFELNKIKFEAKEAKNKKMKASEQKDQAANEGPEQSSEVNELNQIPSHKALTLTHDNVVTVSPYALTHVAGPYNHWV

Test [2] deals with T1, Methylcytosine dioxygenase TET1. Put plainly: Inhibition of N-terminal 3xFlag-tagged recombinant human TET1 catalytic domain (E1418 to V2136 residues) expressed in baculovirus infected Sf9 cells using 5-methylcytosine as substrate preincubated for 10 mins followed by substrate and DNA-cofactor addition measured after 30 mins by Alphascreen assay. In short, it runs like this: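 TET1 catalytic domain (E1418–V2136, Sf9 baculovirus) at 2 nM was preincubated 10 min with inhibitor (1% DMSO) in HEPES 50 mM pH 7.3, 150 mM NaCl, 0.1% BSA, 0.01% Tween-20. Reaction was started with ascorbate 200 µM, Fe(II) 20 µM, 2OG 20 µM and 5mC ssDNA 10 nM, run 30 min, then EDTA-quenched. Anti-5hmC antibody with AlphaScreen beads, 45–60 min, luminescence read. Three independent replicates.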

Test [3] concerns the target Methylcytosine dioxygenase TET3 (Homo sapiens, UniProt O43151). Put plainly: Inhibition of recombinant human TET3 catalytic domain (E824 to I1795 residues) expressed in baculovirus infected Sf9 cells using 5-methylcytosine as substrate preincubated for 10 mins followed by substrate and DNA-cofactor addition measured after 10 mins by Alphascreen assay.
Test [4] has as its target T2, Methylcytosine dioxygenase TET2 (Homo sapiens, UniProt Q6N021). Put plainly: Inhibition of N-terminal His-tagged recombinant human TET2 catalytic domain LCIdel mutant (D1129 to G1936 residues with Y1481 to N1843 replaced by 3 x GGGGS linker) expressed in Escherichia coli BL21 (DE3) using 5-methylcytosine as substrate preincubated for 10 mins followed by substrate and DNA-cofactor addition measured after 10 mins by Alphascreen assay. Background: Bead proximity is the source of the signal in Alpha formats.

In test [5] the target is T1, Methylcytosine dioxygenase TET1. The experiment in a line: Inhibition of FLAG-tagged human TET1 catalytic domain (E1418 to V2136 residues) expressed in doxycycline induced human U2OS cells assessed as reduction in 5-hydroxymethylcytosine level at 30 to 100 uM incubated for 24 hrs by immunofluorescence assay. Format: cell-based. To be noted: dose 30-100 µM. In short, it runs like this: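 U2OS cells stably carrying dox-inducible FLAG-tagged TET1 catalytic domain were seeded at 5,000/well in DMEM with Tet-approved FBS (10%), penicillin/streptomycin and L-glutamine, then held 4 h at 37 °C. Induction used doxycycline 1 μg/mL alongside compound (1% DMSO final) for 24 h. Cells were fixed, permeabilised, blocked, immunostained (rabbit polyclonal oxidised-cytosine antibody 1:500, anti-FLAG 1:1000, 16 h) and DAPI-counterstained. Mean staining intensity of FLAG-TET1 cells was imaged.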

The nature of test [6]: Selectivity ratio of pIC50 for inhibition of N-terminal 3xFlag-tagged recombinant human TET1 catalytic domain (E1418 to V2136 residues) expressed in baculovirus infected Sf9 cells to pIC50 for inhibition of recombinant human TET3 catalytic domain (E824 to I1795 residues) expressed in baculovirus infected Sf9 cells.
In test [7] the test system is Methylcytosine dioxygenase TET2 (Homo sapiens), Q6N021 [UNDEFINED MUTATION]. The conditions noted are these: time 20.0 min.
The target of test [8] is T1, Methylcytosine dioxygenase TET1. The experiment in a line: Inhibition of FLAG-tagged human TET1 catalytic domain (E1418 to V2136 residues) expressed in doxycycline induced human U2OS cells incubated for 24 hrs by immunofluorescence assay. Format: cell-based. In short, it runs like this: as §1
The target of test [9] is Methylcytosine dioxygenase TET1 (Mus musculus, UniProt Q3URK3). The experiment in a line: Inhibition of recombinant mouse TET1 catalytic domain (E1367 to V2039 residues) expressed in baculovirus expression system using 5-methylcytosine as substrate preincubated for 10 mins followed by substrate and DNA-cofactor addition measured after 9 mins by Alphascreen assay. Put shortly: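 Murine Tet1 catalytic domain (E1367–V2039, High Five baculovirus) at 2 nM was preincubated 10 min with inhibitor (1% DMSO) in HEPES 50 mM pH 7.3, NaCl 150 mM, BSA 0.1%, Tween-20 0.01%. Ascorbate 200 µM, Fe(II) 20 µM, 2OG 20 µM and 5mC ssDNA 10 nM were added; reaction ran 9 min, then EDTA-quenched. AlphaScreen anti-5hmC detection by luminescence.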

The target of test [10] is T2, Methylcytosine dioxygenase TET2. Put plainly: Inhibition of N-terminal His-tagged recombinant human TET2 catalytic domain LCIdel mutant (D1129 to G1936 residues with Y1481 to N1843 replaced by 3 x GGGGS linker) expressed in Escherichia coli BL21 (DE3) using 5-methylcytosine as substrate preincubated for 10 mins followed by substrate and DNA-cofactor addition measured after 12 mins by SPE-MS analysis.

For test [11], the species on record is Homo sapiens. The experiment in a line: Selectivity ratio of pIC50 for inhibition of N-terminal 3xFlag-tagged recombinant human TET1 catalytic domain (E1418 to V2136 residues) expressed in baculovirus infected Sf9 cells to pIC50 for inhibition of N-terminal His-tagged recombinant human TET2 catalytic domain LCIdel mutant (D1129 to G1936 residues with Y1481 to N1843 replaced by 3 x GGGGS linker) expressed in Escherichia coli BL21 (DE3).

The source made the active and inactive calls. The calls are words filed in the database; no cut-off is given here. Bounds are passed on as bounds.

Methylcytosine dioxygenase TET3, sequence (O43151 whole entry, the tested form may be a part): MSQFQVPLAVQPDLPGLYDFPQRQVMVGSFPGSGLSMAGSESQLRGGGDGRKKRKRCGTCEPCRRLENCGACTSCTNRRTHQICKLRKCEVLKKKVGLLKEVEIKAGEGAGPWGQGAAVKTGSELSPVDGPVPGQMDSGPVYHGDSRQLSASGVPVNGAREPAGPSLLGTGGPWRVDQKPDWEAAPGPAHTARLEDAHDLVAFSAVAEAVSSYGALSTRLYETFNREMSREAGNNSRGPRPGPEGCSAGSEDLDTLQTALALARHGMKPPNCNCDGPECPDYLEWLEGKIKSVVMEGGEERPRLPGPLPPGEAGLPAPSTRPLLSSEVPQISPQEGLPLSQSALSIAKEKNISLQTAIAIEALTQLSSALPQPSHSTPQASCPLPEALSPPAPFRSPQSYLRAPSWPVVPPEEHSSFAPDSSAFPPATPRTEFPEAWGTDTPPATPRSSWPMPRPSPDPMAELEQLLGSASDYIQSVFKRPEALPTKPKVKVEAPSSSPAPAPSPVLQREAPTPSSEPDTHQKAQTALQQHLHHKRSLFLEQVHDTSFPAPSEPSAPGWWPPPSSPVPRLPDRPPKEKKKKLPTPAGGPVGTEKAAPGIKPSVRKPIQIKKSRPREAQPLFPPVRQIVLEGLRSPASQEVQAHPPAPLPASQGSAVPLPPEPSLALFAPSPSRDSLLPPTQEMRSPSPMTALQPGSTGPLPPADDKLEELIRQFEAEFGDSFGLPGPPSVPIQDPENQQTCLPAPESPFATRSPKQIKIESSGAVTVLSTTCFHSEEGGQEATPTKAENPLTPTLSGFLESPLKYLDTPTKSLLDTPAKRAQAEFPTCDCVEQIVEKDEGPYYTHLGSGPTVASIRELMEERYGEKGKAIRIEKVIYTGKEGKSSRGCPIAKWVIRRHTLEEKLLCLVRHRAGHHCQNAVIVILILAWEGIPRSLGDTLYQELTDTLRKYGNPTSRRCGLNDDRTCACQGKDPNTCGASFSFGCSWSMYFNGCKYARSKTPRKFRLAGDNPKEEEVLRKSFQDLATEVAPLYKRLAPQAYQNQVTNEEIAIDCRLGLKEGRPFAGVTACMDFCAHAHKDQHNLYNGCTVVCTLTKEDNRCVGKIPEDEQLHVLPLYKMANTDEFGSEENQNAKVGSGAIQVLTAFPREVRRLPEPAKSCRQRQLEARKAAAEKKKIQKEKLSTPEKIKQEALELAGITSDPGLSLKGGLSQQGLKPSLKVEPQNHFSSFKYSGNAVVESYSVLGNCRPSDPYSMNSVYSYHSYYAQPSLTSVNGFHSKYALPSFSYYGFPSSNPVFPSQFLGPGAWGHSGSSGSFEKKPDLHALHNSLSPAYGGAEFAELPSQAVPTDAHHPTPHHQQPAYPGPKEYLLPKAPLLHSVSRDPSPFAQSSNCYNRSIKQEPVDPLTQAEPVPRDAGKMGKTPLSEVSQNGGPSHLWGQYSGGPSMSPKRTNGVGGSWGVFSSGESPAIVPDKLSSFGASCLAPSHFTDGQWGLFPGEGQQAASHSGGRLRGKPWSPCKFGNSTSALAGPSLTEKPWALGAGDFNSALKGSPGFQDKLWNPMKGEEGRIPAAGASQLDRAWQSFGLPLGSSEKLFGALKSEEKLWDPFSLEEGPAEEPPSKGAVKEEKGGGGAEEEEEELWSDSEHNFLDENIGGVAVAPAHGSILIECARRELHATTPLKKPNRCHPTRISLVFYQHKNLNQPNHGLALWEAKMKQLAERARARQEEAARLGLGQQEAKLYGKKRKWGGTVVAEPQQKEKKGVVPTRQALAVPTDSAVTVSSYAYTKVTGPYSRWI

`CC[C@H](C)[C@@H]1NC(=O)[C@H](CC(C)C)NC(=O)[C@@H](Cc2ccc(O)cc2)NC(=O)CSC[C@H](C(=O)N[C@@H](Cc2ccc(O)cc2)C(=O)NCC(=O)N[C@@H](CCCNC(=N)N)C(=O)N[C@@H](CCCCN)C(=O)N[C@@H](CCCCN)C(=O)N[C@@H](CCCNC(=N)N)C(=O)N[C@@H](CCCNC(=N)N)C(=O)N[C@@H](CCC(N)=O)C(=O)N[C@@H](CCCNC(=N)N)C(=O)N[C@@H](CCCNC(=N)N)C(N)=O)NC(=O)[C@H](CO)NC(=O)[C@H](Cc2c[nH]cn2)NC(=O)[C@H](CCC(=O)O)NC(=O)[C@H](Cc2c[nH]c3ccccc23)NC(=O)[C@H](Cc2c[nH]c3ccccc23)NC(=O)[C@H]([C@@H](C)O)NC(=O)[C@H](Cc2ccc(O)cc2)NC(=O)[C@H](Cc2ccc(O)cc2)NC(=O)[C@H](C)NC(=O)[C@H](Cc2ccc(O)cc2)NC1=O`: the inhibition entry in [1] was “Active”. The IC50 in [2] (read-out: IC50) is 250 nM; in test [2] (read-out: pIC50 (converted)), 18.2 nM; in test [3] (read-out: IC50), more than 100000 nM; in test [3] (read-out: pIC50 (converted)), 182 nM. Moreover, the pIC50 in [4] was determined as 6.91.
For `N=C(N)NCCC[C@H](NC(=O)[C@H](CCCNC(=N)N)NC(=O)[C@H](CCCNC(=N)N)NC(=O)[C@H](CCC(N)=O)NC(=O)[C@H](CCCNC(=N)N)NC(=O)[C@H](CCCNC(=N)N)NC(=O)[C@H](CCCCN)NC(=O)[C@H](CCCCN)NC(=O)[C@H](CCCNC(=N)N)NC(=O)CNC(=O)[C@@H](N)Cc1ccc(O)cc1)C(=O)O`, the values for the IC50 in [2] (read-out: pIC50 (converted)) and in test [3] (read-out: pIC50 (converted)) were 1150 nM and more than 100000 nM, respectively. Also, the inhibition entry in test [5] is “Active”. Also, the pIC50 in test [4] worked out at 5.39.
For `CC[C@H](C)[C@@H]1NC(=O)[C@H](CC(C)C)NC(=O)[C@@H](Cc2ccc(O)cc2)NC(=O)CSC[C@@H](C(=O)NCC(=O)N[C@@H](CO)C(=O)NCC(=O)N[C@@H](CO)C(=O)N[C@@H](CC(=O)O)C(=O)N[C@@H](Cc2ccc(O)cc2)C(=O)N[C@@H](CCCCN)C(=O)N[C@@H](CC(=O)O)C(=O)N[C@@H](CC(=O)O)C(=O)N[C@@H](CC(=O)O)C(=O)N[C@@H](CC(=O)O)C(=O)N[C@@H](CCCCN)C(N)=O)NC(=O)[C@H](CO)NC(=O)[C@H](Cc2c[nH]cn2)NC(=O)[C@H](CCC(=O)O)NC(=O)[C@H](Cc2c[nH]c3ccccc23)NC(=O)[C@H](Cc2c[nH]c3ccccc23)NC(=O)[C@H]([C@@H](C)O)NC(=O)[C@H](Cc2ccc(O)cc2)NC(=O)[C@H](Cc2ccc(O)cc2)NC(=O)[C@H](C)NC(=O)[C@H](Cc2ccc(O)cc2)NC1=O`, in test [6], the Ratio pIC50 was determined as 58. In addition, the IC50 in [2] (read-out: pIC50 (converted)) is 407 nM; in test [3] (read-out: pIC50 (converted)), 23400 nM. In addition, the pIC50 in [4] is given as 4.59.
As to `O=C(O)c1ccc(O)c2ncccc12`, in test [7], the deltapIC50 was 0.07. Also, the IC50 in test [8] was 22000 nM; in test [2] (read-out: pIC50 (converted)) it was 562 nM; in test [9] it was 427 nM.
`CC[C@H](C)[C@@H]1NC(=O)[C@H](CC(C)C)NC(=O)[C@H](Cc2c[nH]c3ccccc23)NC(=O)[C@H](Cc2c[nH]c3ccccc23)NC(=O)[C@H]([C@@H](C)O)NC(=O)[C@H](Cc2ccc(O)cc2)NC(=O)[C@H](CC(C)C)NC(=O)[C@H](C)NC(=O)[C@H](Cc2ccc(O)cc2)NC(=O)[C@H](CCC(=O)O)NC(=O)[C@H](CCCNC(=N)N)NC(=O)[C@@H](Cc2ccc(O)cc2)NC(=O)CSC[C@@H](C(N)=O)NC(=O)[C@H](CCC(N)=O)NC1=O` showed a deltapIC50 in test [7] of 1.22. For the same compound, the pIC50 turned out to be 5.6 in [10] and 4.38 in test [4]. In addition, the IC50 in test [2] (read-out: pIC50 (converted)) is 204 nM; in test [9], 45700 nM; in test [3] (read-out: pIC50 (converted)) it was 49000 nM. For the same compound, the Ratio pIC50 in test [11] was 12.

The pIC50 is the IC50 on a negative log10 scale, so that one unit is a factor of ten.
